Consider 11 molecules from ChEMBL document CHEMBL1125281, “Identification and synthesis of a receptor binding site of human anaphylatoxin C5a” (J Med Chem, 1991).

Where a SMILES comes first, the peptide text is derived from it.

Assay [1] has as its target T1, C5a anaphylatoxin chemotactic receptor 1 (Homo sapiens, UniProt P21730).
T1 sequence (P21730 whole entry): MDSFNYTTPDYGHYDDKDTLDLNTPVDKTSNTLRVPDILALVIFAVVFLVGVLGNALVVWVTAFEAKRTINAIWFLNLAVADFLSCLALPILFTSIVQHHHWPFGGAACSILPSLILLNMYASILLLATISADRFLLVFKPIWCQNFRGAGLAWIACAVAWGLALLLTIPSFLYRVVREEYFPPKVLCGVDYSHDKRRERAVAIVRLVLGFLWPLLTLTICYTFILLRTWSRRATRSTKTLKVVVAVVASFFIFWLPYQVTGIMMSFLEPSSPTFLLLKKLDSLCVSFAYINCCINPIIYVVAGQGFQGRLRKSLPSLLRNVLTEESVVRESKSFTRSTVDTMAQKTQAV
The assay can be described thus: Inhibition of [125I]C5a binding to C5a anaphylatoxin chemotactic receptor in PMNL membranes. In kind it is cell membranes.

The target of assay [2] is T1, C5a anaphylatoxin chemotactic receptor 1. The assay can be described thus: Inhibition of [125I]-C5a anaphylatoxin chemotactic receptor binding to PMNL membranes.
Assay [3] addresses T2, C5a anaphylatoxin chemotactic receptor 1 (Homo sapiens) (UniProt P21730).
T2 sequence (whole entry): T1 sequence (P21730 whole entry)
Kind of assay: Compound was tested for the inhibition of [125I]C5a anaphylatoxin chemotactic receptor binding to PMNL intact cells at a concentration of 0.1-1 mM. In kind it is cell-based.

Assay [4] addresses T1, C5a anaphylatoxin chemotactic receptor 1. The assay can be described thus: Inhibition of [125I]C5a binding to C5a anaphylatoxin chemotactic receptor in PMNL intact cells; inactive. In kind it is cell-based. In a few lines: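 Intact human PMNL isolated from peripheral blood by one-step density centrifugation. Cells incubated 20 min at 23 °C with [125I]C5a (1 × 10⁻⁹ M), test peptide and protease inhibitors. Cells separated from free ligand by centrifugation through silicone oil at 10000g; pellet γ counts read.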

For assay [5] the target is unchanged. The assay can be described thus: Compound was tested for the inhibition of [125I]C5a binding to C5a anaphylatoxin chemotactic receptor in PMNL membranes; inactive. In kind it is cell membranes.
Assay [6] has the same target. The assay can be described thus: Compound was tested for the inhibition of [125I]C5a anaphylatoxin chemotactic receptor binding to PMNL membranes at a concentration of 0.1-1 mM.
The target in assay [7] is T2, C5a anaphylatoxin chemotactic receptor 1 (Homo sapiens). The assay can be described thus: Compound was tested for the inhibition of [125I]C5a binding to C5a anaphylatoxin chemotactic receptor in PMNL membranes. It is filed as cell membranes. The following applies: concentration not given here.
The target of assay [8] is T1, C5a anaphylatoxin chemotactic receptor 1. Kind of assay: Compound was tested for the inhibition of [125I]C5a binding to C5a anaphylatoxin chemotactic receptor binding to PMNL membranes.

Molecule `CSCC[C@H](NC(=O)[C@H](CC(=O)O)NC(=O)[C@H](CCCCN)NC(=O)[C@H](Cc1cnc[nH]1)NC(C)=O)C(=O)N[C@@H](CCC(N)=O)C(=O)N[C@@H](CC(C)C)C(=O)NCC(=O)N[C@@H](CCCNC(=N)N)C(=O)O` (Ac-HKDMQLGR-OH) showed a Ki in assay [1] of 150 µM.
The molecule `CC[C@H](C)[C@H](NC(=O)[C@H](CCSC)NC(C)=O)C(=O)N[C@@H](CCCCN)C(=O)N[C@@H](C)C(=O)N[C@@H](Cc1ccccc1)C(=O)N[C@H](C(=O)N[C@@H](CCC(=O)O)C(=O)N[C@@H](CCSC)C(=O)N[C@@H](CCSC)C(=O)N[C@H](C(=O)N[C@H](C(=O)N[C@@H](C)C(=O)N[C@@H](CO)C(=O)N[C@@H](CCC(N)=O)C(=O)N[C@@H](CC(C)C)C(=O)N[C@@H](CCCN=C(N)N)C(=O)N[C@@H](C)C(=O)N[C@@H](CC(N)=O)C(=O)N[C@H](C(=O)N[C@@H](CO)C(=O)N[C@@H](Cc1c[nH]cn1)C(=O)N[C@@H](CCCCN)C(=O)N[C@@H](CC(=O)O)C(=O)N[C@@H](CCSC)C(=O)N[C@@H](CCC(N)=O)C(=O)N[C@@H](CC(C)C)C(=O)NCC(=O)N[C@@H](CCCN=C(N)N)C(=O)O)[C@@H](C)CC)C(C)C)C(C)C)[C@@H](C)O` (Ac-MIKAFTEMMVVASQLRANISHKDMQLGR-OH) gave an inhibition constant Ki in assay [2] of 100 µM. The molecule further returned an inhibition in assay [3] greater than 20%.
Regarding `CSCC[C@H](NC(=O)[C@H](CC(=O)O)NC(=O)[C@H](CCCCN)NC(=O)[C@@H](N)Cc1c[nH]cn1)C(=O)N[C@@H](CCC(N)=O)C(=O)N[C@@H](CC(C)C)C(=O)NCC(=O)N[C@@H](CCCN=C(N)N)C(=O)O` (H-HKDMQLGR-OH), the Ki entry in assay [4] was “Not Active”; in assay [1], 300 µM.
Take `CSCC[C@H](NC(=O)[C@H](CC(=O)O)NC(C)=O)C(=O)N[C@@H](CCC(N)=O)C(=O)N[C@@H](CC(C)C)C(=O)NCC(=O)N[C@@H](CCCN=C(N)N)C(=O)O` (Ac-DMQLGR-OH): the Ki entry in assay [4] and in assay [5] was “Not Active” in each case.
In the case of `CC[C@H](C)[C@H](NC(=O)[C@H](CC(N)=O)NC(=O)[C@H](C)NC(=O)[C@H](CCCNC(=N)N)NC(=O)[C@H](CC(C)C)NC(=O)[C@H](CCC(N)=O)NC(=O)[C@@H](N)CO)C(=O)N[C@@H](CO)C(=O)N[C@@H](Cc1cnc[nH]1)C(=O)N[C@@H](CCCCN)C(=O)N[C@@H](CC(=O)O)C(=O)N[C@@H](CCSC)C(=O)N[C@@H](CCC(N)=O)C(=O)N[C@@H](CC(C)C)C(=O)NCC(=O)N[C@@H](CCCNC(=N)N)C(=O)O` (H-SQLRANISHKDMQLGR-OH), the affinity in assay [6], expressed as Ki, was 300 µM.
`CSCC[C@H](NC(=O)[C@H](CC(=O)O)NC(=O)[C@H](CCCCN)NC(C)=O)C(=O)N[C@@H](CCC(N)=O)C(=O)N[C@@H](CC(C)C)C(=O)NCC(=O)N[C@@H](CCCN=C(N)N)C(=O)O` (Ac-KDMQLGR-OH): in assay [4], the Ki result was “Not Active”. Further, in assay [7], the inhibition was determined as 30%.
On to `CC[C@H](C)[C@H](N)C(=O)N[C@@H](CO)C(=O)N[C@@H](Cc1cnc[nH]1)C(=O)N[C@@H](CCCCN)C(=O)N[C@@H](CC(=O)O)C(=O)N[C@@H](CCSC)C(=O)N[C@@H](CCC(N)=O)C(=O)N[C@@H](CC(C)C)C(=O)NCC(=O)N[C@@H](CCCNC(=N)N)C(=O)O` [ISHKDMQLGR] (H-ISHKDMQLGR-OH), for which the affinity in assay [1], expressed as Ki, was 300 µM.
`CC[C@H](C)[C@H](NC(=O)[C@H](CC(N)=O)NC(=O)[C@H](C)NC(=O)[C@H](CCCN=C(N)N)NC(=O)[C@H](CC(C)C)NC(=O)[C@H](CCC(N)=O)NC(=O)[C@H](CO)NC(=O)[C@H](C)NC(=O)[C@@H](NC(=O)[C@@H](NC(=O)[C@H](CCSC)NC(=O)[C@H](CCSC)NC(=O)[C@H](CCC(=O)O)NC(=O)[C@@H](NC(=O)[C@@H](N)Cc1ccccc1)[C@@H](C)O)C(C)C)C(C)C)C(=O)N[C@@H](CO)C(=O)N[C@@H](Cc1c[nH]cn1)C(=O)N[C@@H](CCCCN)C(=O)N[C@@H](CC(=O)O)C(=O)N[C@@H](CCSC)C(=O)N[C@@H](CCC(N)=O)C(=O)N[C@@H](CC(C)C)C(=O)NCC(=O)N[C@@H](CCCN=C(N)N)C(=O)O` (H-FTEMMVVASQLRANISHKDMQLGR-OH) yielded an inhibition in assay [3] greater than 20%.
As for `CC[C@H](C)[C@H](NC(=O)[C@H](CC(N)=O)NC(=O)[C@H](C)NC(=O)[C@H](CCCNC(=N)N)NC(=O)[C@H](CC(C)C)NC(=O)[C@H](CCC(N)=O)NC(=O)[C@H](CO)NC(=O)[C@H](C)NC(=O)[C@@H](NC(=O)[C@@H](NC(=O)[C@H](CCSC)NC(=O)[C@H](CCSC)NC(=O)[C@H](CCC(=O)O)NC(=O)[C@@H](NC(=O)[C@@H](N)Cc1ccccc1)[C@@H](C)O)C(C)C)C(C)C)C(=O)N[C@@H](CO)C(=O)N[C@@H](Cc1cnc[nH]1)C(=O)N[C@@H](CCCCN)C(=O)N[C@@H](CC(=O)O)C(=O)N[C@@H](CCSC)C(=O)N[C@@H](CCC(N)=O)C(=O)N[C@@H](CC(C)C)C(=O)NCC(=O)N[C@@H](CCCNC(=N)N)C(=O)O` (H-FTEMMVVASQLRANISHKDMQLGR-OH), the affinity in assay [2] corresponds to a Ki of 100 µM.
In the case of `CC[C@H](C)[C@H](NC(C)=O)C(=O)N[C@@H](CO)C(=O)N[C@@H](Cc1c[nH]cn1)C(=O)N[C@@H](CCCCN)C(=O)N[C@@H](CC(=O)O)C(=O)N[C@@H](CCSC)C(=O)N[C@@H](CCC(N)=O)C(=O)N[C@@H](CC(C)C)C(=O)N[C@@H](CCCN=C(N)N)C(=O)NCC(=O)N[C@@H](CCCN=C(N)N)C(=O)O` (Ac-ISHKDMQLRGR-OH), the Ki was 100 µM in assay [8] and “Not Active” in assay [4].
`CC[C@H](C)[C@H](NC(=O)[C@H](CC(N)=O)NC(=O)[C@H](C)NC(=O)[C@H](CCCNC(=N)N)NC(=O)[C@H](CC(C)C)NC(=O)[C@H](CCC(N)=O)NC(=O)[C@H](CO)NC(=O)[C@H](C)NC(=O)[C@@H](NC(=O)[C@@H](NC(=O)[C@H](CCSC)NC(C)=O)C(C)C)C(C)C)C(=O)N[C@@H](CO)C(=O)N[C@@H](Cc1cnc[nH]1)C(=O)N[C@@H](CCCCN)C(=O)N[C@@H](CC(=O)O)C(=O)N[C@@H](CCSC)C(=O)N[C@@H](CCC(N)=O)C(=O)N[C@@H](CC(C)C)C(=O)NCC(=O)N[C@@H](CCCNC(=N)N)C(=O)O` (Ac-MVVASQLRANISHKDMQLGR-OH) had a Ki in assay [2] of 50 µM.
